Results from ChEMBL document CHEMBL5154634, “A Modular Synthetic Route Involving N-Aryl-2-nitrosoaniline Intermediates Leads to a New Series of 3-Substituted Halogenated Phenazine Antibacterial Agents” (J Med Chem, 2021).
In brackets after ≈: the same amount, converted by molar mass.

Tests used:
Staphylococcus aureus [1] = assay: Antibacterial activity against methicillin-resistant Staphylococcus aureus BAA-44 assessed as bacterial growth inhibition incubated for 16 hrs by broth microdilution susceptibility test; format: functional
In short: (§1)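 CLSI broth microdilution with 11 twofold dilutions (0.05–50 μM). Medium was LB for the staphylococci and BHI for VRE 700221. About 10^5 cells per well from a log-phase culture. […] DMSO vehicle up to 0.5% v/v. At least three independent experiments.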

[2] = system: Staphylococcus epidermidis; assay: Antibacterial activity against methicillin-resistant Staphylococcus epidermidis ATCC 35984 assessed as bacterial growth inhibition incubated for 16 hrs by broth microdilution susceptibility test; format: functional
In short: (§2)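 CLSI broth microdilution with 11 twofold dilutions (0.05–50 μM). About 10^5 cells per well from a log-phase culture. DMSO vehicle up to 0.5% v/v. At least three independent experiments.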

Enterococcus faecium [3] = assay: Antibacterial activity against vancomycin-resistant Enterococcus faecium ATCC 700221 assessed as bacterial growth inhibition incubated for 16 hrs by broth microdilution susceptibility test; format: functional; in short: as §1
Enterococcus faecalis [4] = assay: Antibacterial activity against Enterococcus faecalis OG1RF ATCC 47077 assessed as bacterial growth inhibition incubated for 16 hrs by broth microdilution susceptibility test; format: functional
[5] = system: Mycobacterium tuberculosis; assay: Antibacterial activity against Mycobacterium tuberculosis H37Ra ATCC 25177 assessed as bacterial growth inhibition incubated for 7 days by absorbance based analysis; format: functional; conditions: H37Ra ATCC 25177, 168 h, time 7 day
In short: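 H37Ra grown 2 weeks in Middlebrook 7H9, then diluted to OD600 0.01. Compounds added in twofold dilutions, final 0.024–50 μM, with 0.5% DMSO and streptomycin as positive control. Incubated 7 days at 37 °C. MIC is the lowest concentration with no growth, with OD600 recorded. At least three independent experiments.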

[6] = system: Mycobacterium tuberculosis; assay: Antibacterial activity against Mycobacterium tuberculosis CDC1551 assessed as bacterial growth inhibition incubated for 5 days by luminescence based analysis; format: functional; conditions: CDC1551, 120 h, time 5 day
In short: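 Bioluminescent Mtb-lux CDC1551 reporter grown in Middlebrook 7H9 with 0.05% Tween 80, 10% OADC and kanamycin to OD600 0.4–0.8, then diluted to OD600 0.02. Added to twofold drug dilutions (0.003–200 μM). Incubated 5 days at 37 °C, 5% CO2. Luminescence read against 1% DMSO and 10 μM rifampicin controls to give % growth inhibition. MIC taken from a modified Gompertz fit.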

HeLa = assay: Cytotoxicity against human HeLa cells assessed as reduction in cell viability incubated for 24 hrs by LDH release assay; format: toxicity, cell-based
In short: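 HeLa cells in DMEM with 10% FBS, treated at 70–80% confluence with 25, 50 and 100 μM for 24 h. LDH in supernatant measured by 30 min reaction at room temperature, then stop solution and absorbance at 490 nm. Controls: 2% Triton X-100 (maximum), medium only, DMSO vehicle. Three independent experiments.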

J774 = assay: Cytotoxicity against mouse J774 cells assessed as reduction in cell viability […] by Alamar blue assay; format: toxicity, cell-based
HepG2 = assay: Cytotoxicity against human HepG2 cells assessed as reduction in cell viability […] by Alamar blue assay; format: toxicity, cell-based
Staphylococcus aureus [7] = assay: Bactericidal activity against methicillin-resistant Staphylococcus aureus BAA-1707 planktonic cells assessed as planktonic eradication incubated for 24 hrs followed by incubation for overnight in fresh medium by Calgary biofilm device assay; format: functional
In short: (§3)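 Calgary biofilm device. Biofilms grown 24 h at 37 °C in TSB with 0.5% glucose, then challenged 24 h with twofold compound dilutions. 20 μL of challenge medium transferred into fresh TSB with 0.5% glucose and incubated overnight at 37 °C. MBC is the concentration with no visible turbidity. At least three independent experiments.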

Staphylococcus aureus [8] = assay: Antibiofilm activity against methicillin-resistant Staphylococcus aureus BAA-1707 biofilms assessed as biofilm eradication incubated for 24 hrs followed by incubation for 24 hrs in fresh medium by Calgary biofilm device assay; format: functional
In short: (§4)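 Calgary biofilm device. Mid-log culture diluted 1000-fold in TSB with 0.5% glucose; biofilms grown on pegs 24 h at 37 °C. Pegs washed and challenged with twofold compound dilutions for 24 h at 37 °C, then moved to fresh medium for 24 h. MBEC is the lowest concentration leaving wells non-turbid. At least three independent experiments.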

[9] = system: Staphylococcus epidermidis; assay: Bactericidal activity against methicillin-resistant Staphylococcus epidermidis ATCC 35984 planktonic cells assessed as planktonic eradication incubated for 24 hrs followed by incubation for overnight in fresh medium by Calgary biofilm device assay; format: functional; in short: as §3
Enterococcus faecium [10] = assay: Bactericidal activity against methicillin-resistant vancomycin-resistant Enterococcus faecium ATCC 700221 planktonic cells assessed as planktonic eradication incubated for 24 hrs followed by incubation for overnight in fresh medium by Calgary biofilm device assay; format: functional; in short: as §3
Enterococcus faecium [11] = assay: Antibiofilm activity against methicillin-resistant vancomycin-resistant Enterococcus faecium ATCC 700221 biofilms assessed as biofilm eradication incubated for 24 hrs followed by incubation for 24 hrs in fresh medium by Calgary biofilm device assay; format: functional; in short: as §4
Enterococcus faecalis [12] = assay: Antibiofilm activity against Enterococcus faecalis OG1RF ATCC 47077 biofilms assessed as biofilm eradication incubated for 24 hrs followed by incubation for 24 hrs in fresh medium by Calgary biofilm device assay; format: functional
In short: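 Calgary biofilm device. Biofilms grown 24 h at 37 °C in BHI from mid-log culture diluted 1000-fold. Pegs washed and then challenged 24 h with twofold serial dilutions. Pegs moved to fresh BHI for 24 h recovery. MBEC = lowest concentration leaving no turbidity; at least three independent experiments.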

Erythrocyte = assay: Hemolytic activity against human RBC at 200 uM measured after 1 hr; format: toxicity, cell-based
In short: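 2% hRBCs exposed to compound at 200 μM final, added from DMSO stock, for 1 h at 37 °C. Supernatant OD read at 405 nm. Hemolysis normalized between DMSO (0%) and Triton X (100%); three independent experiments.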

Enterococcus faecalis [13] = assay: Bactericidal activity against […] Enterococcus faecalis OG1RF ATCC 47077 planktonic cells assessed as planktonic eradication incubated for 24 hrs followed by incubation for overnight in fresh medium by Calgary biofilm device assay; format: functional
In short: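 Calgary biofilm device in BHI. Biofilms grown 24 h at 37 °C and challenged 24 h with twofold compound dilutions. Challenge medium subcultured 1:10 into fresh BHI overnight at 37 °C. MBC is the concentration with no turbidity. At least three independent experiments.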

[14] = Dissociation constant, pKa of the compound at 125 uM by UV-vis spectrophotometric analysis; format: physicochemical
In short: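 Compound at 125 μM final in phosphate buffers (KH₂PO₄/Na₂HPO₄) in 1:1 water/methanol, pH 4.07–9.66; ammonium hydroxide added for pH above 9.80. UV-vis scans 200–800 nm to find λmax of phenol and phenolate forms. Absorbance at each λmax plotted against pH.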

[15] = system: Staphylococcus epidermidis; assay: Antibiofilm activity against methicillin-resistant Staphylococcus epidermidis ATCC 35984 biofilms assessed as biofilm eradication incubated for 24 hrs followed by incubation for 24 hrs in fresh medium by Calgary biofilm device assay; format: functional; in short: as §4
Staphylococcus aureus [16] = assay: Antibacterial activity against methicillin-resistant Staphylococcus aureus BAA-1707 assessed as bacterial growth inhibition incubated for 16 hrs by broth microdilution susceptibility test; format: functional; in short: as §2

SMILES | MIC (Staphylococcus aureus [1]) [µM] | MIC [2] [µM] | MIC (Enterococcus faecium [3]) [µM] | MIC (Enterococcus faecalis [4]) [µM] | MIC [5] [µM] | MIC [6] [µM] | IC50 (HeLa) [µM] | IC50 (J774) [µM] | IC50 (HepG2) [µM] | MBC (Staphylococcus aureus [7]) [µM] | MBEC (Staphylococcus aureus [8]) [µM] | MBC [9] [µM] | MBC (Enterococcus faecium [10]) [µM] | MBEC (Enterococcus faecium [11]) [µM] | MBEC (Enterococcus faecalis [12]) [µM] | Activity (Erythrocyte) | MBC (Enterococcus faecalis [13]) [µM] | pKa at 125 µM [14] | MBEC [15] [µM] | MIC (Staphylococcus aureus [16]) [µM]
Oc1c(Br)c(Cl)c(Br)c2nc3c(Oc4ccccc4)cccc3nc12 | 0.1 (≈ 0.0481 µg/mL) | 0.2 (≈ 0.0961 µg/mL) | 0.15 (≈ 0.0721 µg/mL) | 0.78 (≈ 0.375 µg/mL) | 3.13 (≈ 1.5 µg/mL) | 3.01 (≈ 1.45 µg/mL) | > 100 | > 200 | > 200 | […] | 1.56 | 1.56 (≈ 0.75 µg/mL) | 0.78 (≈ 0.375 µg/mL) | 0.39 | 75 | 2.6% |  |  |  | 
O=C(O)CN(CCN(CC(=O)O)CC(=O)O)CC(=O)O [EDETIC ACID] | 125 (≈ 36.5 µg/mL) |  |  | 500 (≈ 146 µg/mL) |  |  |  |  |  |  | >2000 |  |  |  | >2000 | <= 1% | > 2000 |  |  | 
COCCOCCOCCOCCSc1c(Br)c(O)c2nc3cccc(C)c3nc2c1Br |  | 2.35 (≈ 1.39 µg/mL) | 3.13 (≈ 1.85 µg/mL) |  |  |  |  |  |  |  |  |  |  |  |  |  |  | 7.93 |  | 
Oc1c(Br)c(Cl)c(Br)c2nc3ccc(Br)cc3nc12 | 1.56 (≈ 0.729 µg/mL) | 0.1 (≈ 0.0467 µg/mL) | 0.3 (≈ 0.14 µg/mL) | 0.78 (≈ 0.365 µg/mL) |  |  |  |  |  | 12.5 (≈ 5.84 µg/mL) | 12.5 | 6.25 (≈ 2.92 µg/mL) | 4.69 (≈ 2.19 µg/mL) |  |  | 5.1% |  |  | 6.25 | 
Cc1ccc2nc3c(O)cc(Cl)cc3nc2c1C | 2.35 (≈ 0.608 µg/mL) | 2.35 (≈ 0.608 µg/mL) | 3.13 (≈ 0.81 µg/mL) | 12.5 (≈ 3.23 µg/mL) |  |  |  |  |  |  |  |  |  |  |  |  |  |  |  | 2.35 (≈ 0.608 µg/mL)
Oc1cc(Cl)cc2nc3c(Cl)cc(Cl)cc3nc12 | 0.3 (≈ 0.0899 µg/mL) |  |  | 9.38 (≈ 2.81 µg/mL) | 3.13 (≈ 0.938 µg/mL) | 2.31 (≈ 0.692 µg/mL) | > 100 | > 200 | > 200 | 18.8 (≈ 5.63 µg/mL) | 75 |  |  |  |  | <= 1% |  | 6.89 |  | 
